Experimental data gathered from unrelated publications.
Lines come from different studies, so protocols differ.
Target: Mu-type opioid receptor (Oprm1, Rattus norvegicus, UniProt P33535)

SMILES | read-out | technique | notes | Ki [nM]
Cc1cc(O)cc(C)c1C[C@H](N)C(=O)N1CCc2ccc(Cc3ccc([N+](=O)[O-])cc3)cc2C1 | ligand displacement | radioligand | cell membranes | 2.6
Cc1cc(O)cc(C)c1C[C@H](C)C(=O)N[C@@H]1CCCCC[C@@H](C(N)=O)NC(=O)[C@H](Cc2ccccc2)NC(=O)[C@H](Cc2ccccc2)NC1=O | ligand displacement | radioligand | cell membranes | 18.3
Cc1cc(O)cc(C)c1C[C@H](N)C(=O)N[C@H](CCCNC(=N)N)C(=O)N[C@@H](Cc1c(C)cccc1C(C)C)C(=O)N[C@@H](CCCCN)C(N)=O | ligand displacement | radioligand | cell membranes | 0.155
C[C@@H](NC(=O)[C@@H](N)Cc1ccc(O)cc1)C(=O)NCC(=O)N[C@@H](Cc1ccc(Cl)cc1)C(=O)N(C)CCC[C@@]1(c2ccc(F)cc2)OCc2cc(C#N)ccc21 | cell-free assay |  |  | 7
Cc1cc(O)cc(C)c1C[C@H](N)C(=O)N1CCc2ccc(Cc3ccccc3[N+](=O)[O-])cc2C1 | ligand displacement | radioligand | cell membranes | 10
C[C@@H](NC(=O)[C@@H](N)Cc1ccc(O)cc1)C(=O)NCC(=O)N[C@H](CC(=O)NNC(=O)C[C@H](Cc1ccccc1)NC(=O)CNC(=O)[C@@H](C)NC(=O)[C@@H](N)Cc1ccc(O)cc1)Cc1ccccc1 | ligand displacement | radioligand |  | 1.1
Cc1ccccc1Cc1ccc2c(c1)CN(C(=O)[C@@H](N)Cc1c(C)cc(O)cc1C)CC2 | ligand displacement | radioligand | cell membranes | 2.5
Cc1cc(O)cc(C)c1C[C@H](C)C(=O)N[C@@H]1C/C=C\CC[C@@H](C(N)=O)NC(=O)[C@H](Cc2ccccc2)NC(=O)[C@H](Cc2ccccc2)NC1=O | ligand displacement | radioligand | cell membranes | 7.44
Cc1cccc(C)c1C[C@H](NC(=O)[C@@H](CCCNC(=N)N)NC(=O)[C@@H](N)Cc1c(C)cc(O)cc1C)C(=O)N[C@@H](CCCCN)C(N)=O | ligand displacement | radioligand | cell membranes | 0.00935
Cc1cc(O)cc(C)c1C[C@H](N)C(=O)N1Cc2ccccc2CC1C(=O)NCC(=O)NC(Cc1ccc(Cl)cc1)C(=O)N(C)CCC[C@@]1(c2ccc(F)cc2)OCc2cc(C#N)ccc21 (stereo in doubt) | cell-free assay |  |  | 35
Cc1cc(O)cc(C)c1C[C@H](N)C(=O)N[C@H](CCCNC(=N)N)C(=O)N[C@@H](Cc1c[nH]c2ccccc12)C(=O)N[C@@H](CCCCN)C(N)=O | ligand displacement | radioligand | cell membranes | 0.0991
Cc1cc(O)cc(C)c1C[C@H](N)C(=O)N1CCc2ccc(Cc3ccc(N)cc3)cc2C1 | ligand displacement | radioligand | cell membranes | 47
CCCC[C@@H](NC(=O)[C@@H](N)Cc1c(C)cc(O)cc1C)C(=O)NCC(=O)N[C@@H](Cc1ccc(F)cc1)C(=O)N(C)CCC[C@@]1(c2ccc(F)cc2)OCc2cc(C#N)ccc21 | cell-free assay |  |  | 1
Oc1cccc([C@]23CCC[C@H]([C@H]2O)N(CC=Cc2ccccc2)CC3)c1 | ligand displacement | radioligand |  | 0.74
